From ChEMBL document CHEMBL4715802, “Novel Irreversible Agonists Acting at the A Adenosine Receptor” (J Med Chem, 2016) come the findings set out here.

SMILES strings stand for the structures. Active and inactive are the calls of the source. The rule behind the calls is not given here.

Sequence of Adenosine receptor A2a (P29274 whole entry): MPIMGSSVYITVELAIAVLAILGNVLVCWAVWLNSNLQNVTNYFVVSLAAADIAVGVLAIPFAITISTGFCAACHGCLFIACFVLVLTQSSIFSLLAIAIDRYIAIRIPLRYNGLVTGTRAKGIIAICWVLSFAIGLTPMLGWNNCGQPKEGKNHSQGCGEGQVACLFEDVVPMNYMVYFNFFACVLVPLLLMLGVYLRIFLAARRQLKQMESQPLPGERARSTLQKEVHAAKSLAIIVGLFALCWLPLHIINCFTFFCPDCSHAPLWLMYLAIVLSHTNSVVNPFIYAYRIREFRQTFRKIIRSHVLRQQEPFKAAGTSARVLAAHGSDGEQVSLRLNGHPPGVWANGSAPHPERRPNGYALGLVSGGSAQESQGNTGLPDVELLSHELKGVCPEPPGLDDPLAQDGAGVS

For one experiment, the target named is T1, Adenosine receptor A1 (Homo sapiens) (UniProt P30542).
T1 sequence (whole entry): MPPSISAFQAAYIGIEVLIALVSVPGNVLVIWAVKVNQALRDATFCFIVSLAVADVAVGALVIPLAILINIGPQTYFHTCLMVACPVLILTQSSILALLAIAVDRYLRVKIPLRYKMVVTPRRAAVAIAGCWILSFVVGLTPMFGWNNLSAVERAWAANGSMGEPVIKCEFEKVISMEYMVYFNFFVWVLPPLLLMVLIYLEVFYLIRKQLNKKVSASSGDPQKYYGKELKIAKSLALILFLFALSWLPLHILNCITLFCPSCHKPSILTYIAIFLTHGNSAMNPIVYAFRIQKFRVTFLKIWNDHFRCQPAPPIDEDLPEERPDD
Description: Irreversible agonist activity at human adenosine A1 receptor expressed in Flp-In-CHO cells assessed as induction of positive change of cellular impedance at 1 uM incubated for 2 hrs by xCELLigence real-time cell analysis. The note with it: filed as agonist. Type of experiment: cell-based. The essentials:
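A1AR-FlpInCHO cells were serum-starved for about 18 h and equilibrated for at least 1 h at 37°C. 1 µM agonist or vehicle was added and impedance was recorded at 15 s intervals. […] Three experiments in duplicate.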
As to `OC[C@H]1O[C@@H](n2cnc3c(Nc4ccc(CN=C=S)cc4)ncnc32)[C@H](O)[C@@H]1O`, the outcome was Active.

With `OC[C@H]1O[C@@H](n2cnc3c(Nc4ccc(CNC(=S)Nc5ccc(N=C=S)cc5)cc4)ncnc32)[C@H](O)[C@@H]1O`, the result was Active.

Another experiment deals with T2, Adenosine receptor A1 (Homo sapiens, UniProt P30542).
T2 sequence (P30542 whole entry): T1 sequence (whole entry)
The experiment in a line: Irreversible agonist activity at human adenosine A1 receptor expressed in Flp-In-CHO cells assessed as stimulation of ERK1/2 phosphorylation incubated for 5 mins.
Settings: not given
Type of experiment: cell-based.
For orientation: EC50 means the concentration that produces a half-maximal response. On to `O=C(NCCCCCCCCCCNc1ncnc2c1ncn2[C@@H]1O[C@H](CO)[C@@H](O)[C@H]1O)C1=CC2C=CC1CC2` (stereo not given in full), for which the EC50 was 25.1 nM.

As for `OC[C@H]1O[C@@H](n2cnc3c(NCCNC(=S)Nc4ccc(N=C=S)cc4)ncnc32)[C@H](O)[C@@H]1O`, the EC50 was 3.16 nM.

As to `O=C(NCCCCCCNc1ncnc2c1ncn2[C@@H]1O[C@H](CO)[C@@H](O)[C@H]1O)C1=CC2C=CC1CC2` (stereo not given in full), the EC50 is 15.8 nM.

As to `OC[C@H]1O[C@@H](n2cnc3c(Nc4ccc(CN=C=S)cc4)ncnc32)[C@H](O)[C@@H]1O`, the EC50 was 20 nM.

On to `OC[C@H]1O[C@@H](n2cnc3c(Nc4ccc(CNC(=S)Nc5ccc(N=C=S)cc5)cc4)ncnc32)[C@H](O)[C@@H]1O`, for which the EC50 was 1.58 nM.

For another experiment, the system named is Flp-In-CHO. Description: Stimulation of ERK1/2 phosphorylation in Flp-In-CHO cells incubated for 5 mins. The note with it: Cricetulus griseus. Type of experiment: cell-based. The essentials: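 A1AR-FlpInCHO cells were seeded at 4×10^4/well and serum-starved for about 18 h. Cells were stimulated with agonist for 5 min at 37°C, then lysed, and pERK1/2 was detected by SureFire. […] Curves were fitted for pEC50 and Emax. Three experiments in duplicate.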
Take `O=C(NCCCCCCCCCCNc1ncnc2c1ncn2[C@@H]1O[C@H](CO)[C@@H](O)[C@H]1O)C1=CC2C=CC1CC2` (stereo not given in full): the outcome was inactive.

`OC[C@H]1O[C@@H](n2cnc3c(NCCNC(=S)Nc4ccc(N=C=S)cc4)ncnc32)[C@H](O)[C@@H]1O`: the result was inactive.

On to `O=C(NCCCCCCNc1ncnc2c1ncn2[C@@H]1O[C@H](CO)[C@@H](O)[C@H]1O)C1=CC2C=CC1CC2` (stereo not given in full), for which the outcome was inactive.

Consider `OC[C@H]1O[C@@H](n2cnc3c(Nc4ccc(CN=C=S)cc4)ncnc32)[C@H](O)[C@@H]1O`, for which the outcome was inactive.

`OC[C@H]1O[C@@H](n2cnc3c(Nc4ccc(CNC(=S)Nc5ccc(N=C=S)cc5)cc4)ncnc32)[C@H](O)[C@@H]1O`: the outcome was inactive.

For a further experiment, the target named is T1, Adenosine receptor A1 (Homo sapiens). The experiment in a line: Irreversible agonist activity at human adenosine A1 receptor expressed in Flp-In-CHO cells assessed as induction of positive change of cellular impedance at 1 uM incubated for 1.5 hrs followed by addition of 1 uM A1AR selective antagonist SLV320 by xCELLigence real-time cell analysis. Type of experiment: cell-based. The following applies: filed as agonist. The method in brief: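 A1AR-FlpInCHO cells were seeded at 4×10^4/well, serum-starved for about 18 h, and equilibrated in the impedance reader for at least 1 h at 37°C. Cells were exposed to 1 µM agonist and impedance was recorded every 15 s. After about 1.5–1.7 h, 1 µM SLV320 was added and recording continued. […] Three experiments in duplicate.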
Consider `OC[C@H]1O[C@@H](n2cnc3c(NCCNC(=S)Nc4ccc(N=C=S)cc4)ncnc32)[C@H](O)[C@@H]1O`, for which the result was Active.

Consider `OC[C@H]1O[C@@H](n2cnc3c(Nc4ccc(CN=C=S)cc4)ncnc32)[C@H](O)[C@@H]1O`, for which the outcome was Active.

On to `OC[C@H]1O[C@@H](n2cnc3c(Nc4ccc(CNC(=S)Nc5ccc(N=C=S)cc5)cc4)ncnc32)[C@H](O)[C@@H]1O`, for which the result was Active.

A further experiment has the same target. Description: Binding affinity to human adenosine A1 receptor expressed in Flp-In-CHO cell membranes assessed as [3H]DPCPX binding level at 10 uM incubated for 1 hr followed by washing by liquid scintillation counting based equilibrium radioligand binding assay. The note with it: Cell membrane, filed as agonist. The essentials: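 Membranes from A1AR-FlpInCHO cells were pre-incubated with 10 µM ligand in PBS with 1 unit ADA for 1 h at 37°C. They were then washed 3× with PBS, with 1 h at 37°C between washes, and resuspended in HME buffer. [3H]DPCPX at 0.1–12 nM was bound for 1 h at 37°C, filtered and β-counted. Nonspecific binding was defined with 1 µM SLV320. Results are expressed as % of buffer-pretreated Bmax, from three experiments in duplicate.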
As to `OC[C@H]1O[C@@H](n2cnc3c(Nc4ccc(CNC(=S)Nc5ccc(N=C=S)cc5)cc4)ncnc32)[C@H](O)[C@@H]1O`, the Activity amounted to 8%.

For the next experiment the target is unchanged. The experiment in a line: Binding affinity to human adenosine A1 receptor expressed in Flp-In-CHO cell membranes assessed as basal [35S]GTP-gamma-S incorporation level at 10 uM incubated for 40 mins followed by washing by liquid scintillation counting. The following applies: Cell membrane. The essentials: (§1)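 Membranes were pretreated with 10 µM ligand and washed as for the [3H]DPCPX assay. […] 300 pM [35S]GTPγS was then added for 40 min at 20°C, followed by filtration and counting. Values are normalised to NECA-stimulated vehicle-pretreated membranes.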
(Binding of GTPγS marks nucleotide exchange on a G protein.)
For `OC[C@H]1O[C@@H](n2cnc3c(Nc4ccc(CNC(=S)Nc5ccc(N=C=S)cc5)cc4)ncnc32)[C@H](O)[C@@H]1O`, the Activity amounted to 124%.

For a further experiment the target is unchanged. The experiment in a line: Binding affinity to human adenosine A1 receptor expressed in NECA-pre-treated Flp-In-CHO cell membranes assessed as [35S]GTP-gamma-S incorporation level at 10 uM incubated for 40 mins followed by washing by liquid scintillation counting. The following applies: Cell membrane, filed as agonist. The method in brief:
as §1
Take `OC[C@H]1O[C@@H](n2cnc3c(Nc4ccc(CNC(=S)Nc5ccc(N=C=S)cc5)cc4)ncnc32)[C@H](O)[C@@H]1O`: the result was Active.

For the next experiment the target is unchanged. The experiment in a line: Binding affinity to human adenosine A1 receptor expressed in Sf9 cells assessed protein melting temperature at 10 uM incubated for 30 mins by Thermo-fluor assay. Type of experiment: cell membranes. The note with it: Cell membrane, filed as agonist. The essentials:
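Human A1AR was purified from Sf9 cells in LMNG/CHS. 0.2 µg receptor was incubated with 10 µM compound for 20 h at 4°C in HEPES pH 7.5 buffer with ADA. CPM dye at 10 µM final was added for 30 min at rt. The sample was heated from 4 to 80°C in 3° steps, holding 90 s each, and fluorescence was read at 380/470 nm to derive Tm. Three experiments in duplicate.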
For the compound `OC[C@H]1O[C@@H](n2cnc3c(Nc4ccc(CN=C=S)cc4)ncnc32)[C@H](O)[C@@H]1O`, the Tm turned out to be 42.7 °C.

As for `OC[C@H]1O[C@@H](n2cnc3c(Nc4ccc(CNC(=S)Nc5ccc(N=C=S)cc5)cc4)ncnc32)[C@H](O)[C@@H]1O`, the Tm worked out at 46.6 °C.

A further experiment concerns the target T2, Adenosine receptor A1. Description: Irreversible agonist activity at human adenosine A1 receptor expressed in Flp-In-CHO cells assessed as effect on forskolin-induced cAMP accumulation incubated for 30 mins by LANCE cAMP detection assay.
Settings: not given
Format: functional, cell-based. The method in brief:
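For Gi/o-coupled A1 or A3 FlpInCHO cells, cells were preincubated for 30 min at 37°C in stimulation buffer containing 10 µM rolipram. Agonist (10 pM–10 µM) was then added with 3 µM forskolin for 30 min at 37°C. The reaction was stopped with ethanol, cells were lysed, and cAMP was read by LANCE TR-FRET. Three to four experiments in duplicate.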
A general note: cAMP levels reflect the balance of adenylyl cyclase and phosphodiesterase activity.
In the case of `OC[C@H]1O[C@@H](n2cnc3c(Nc4ccc(CN=C=S)cc4)ncnc32)[C@H](O)[C@@H]1O`, the half-maximal effective concentration (EC50) is 269 nM.

As to `OC[C@H]1O[C@@H](n2cnc3c(Nc4ccc(CNC(=S)Nc5ccc(N=C=S)cc5)cc4)ncnc32)[C@H](O)[C@@H]1O`, the concentration for a half-maximal effect (EC50) was 55 nM.

The next experiment addresses Adenosine receptor A2a (Homo sapiens, UniProt P29274). The experiment in a line: Irreversible agonist activity at human adenosine A2A receptor expressed in Flp-In-CHO cells assessed as effect on forskolin-induced cAMP accumulation incubated for 30 mins by LANCE cAMP detection assay. Type of experiment: functional, cell-based.
Settings: not given
With `OC[C@H]1O[C@@H](n2cnc3c(Nc4ccc(CN=C=S)cc4)ncnc32)[C@H](O)[C@@H]1O`, the EC50 was 646 nM.

As for `OC[C@H]1O[C@@H](n2cnc3c(Nc4ccc(CNC(=S)Nc5ccc(N=C=S)cc5)cc4)ncnc32)[C@H](O)[C@@H]1O`, the EC50 was 67.6 nM.

A further experiment has as its target T3, Adenosine receptor A2b (Homo sapiens, UniProt P29275).
T3 sequence (P29275 whole entry): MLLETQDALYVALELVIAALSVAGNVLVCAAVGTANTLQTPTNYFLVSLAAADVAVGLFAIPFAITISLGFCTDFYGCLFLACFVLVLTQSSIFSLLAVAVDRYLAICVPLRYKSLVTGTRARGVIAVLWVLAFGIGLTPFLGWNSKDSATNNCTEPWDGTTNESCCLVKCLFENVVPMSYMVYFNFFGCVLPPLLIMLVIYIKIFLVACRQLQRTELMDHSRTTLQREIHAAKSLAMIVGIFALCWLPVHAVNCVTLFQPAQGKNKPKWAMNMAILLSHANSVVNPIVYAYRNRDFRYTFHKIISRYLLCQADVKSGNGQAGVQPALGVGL
The experiment in a line: Irreversible agonist activity at human adenosine A2B receptor expressed in Flp-In-CHO cells assessed as effect on forskolin-induced cAMP accumulation incubated for 30 mins by LANCE cAMP detection assay.
Settings: not given
Type of experiment: functional, cell-based. The method in brief: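 A2BAR-FlpInCHO cells in stimulation buffer with rolipram were exposed to agonist with no preincubation, then stopped with ethanol, lysed, and cAMP was detected by LANCE. Three to four experiments in duplicate.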
In the case of `OC[C@H]1O[C@@H](n2cnc3c(Nc4ccc(CN=C=S)cc4)ncnc32)[C@H](O)[C@@H]1O`, the EC50 is 708 nM.

Take `OC[C@H]1O[C@@H](n2cnc3c(Nc4ccc(CNC(=S)Nc5ccc(N=C=S)cc5)cc4)ncnc32)[C@H](O)[C@@H]1O`: the concentration for a half-maximal effect (EC50) is 224 nM.

Another experiment deals with T4, Adenosine receptor A3 (Homo sapiens, UniProt P0DMS8).
T4 sequence (P0DMS8 whole entry): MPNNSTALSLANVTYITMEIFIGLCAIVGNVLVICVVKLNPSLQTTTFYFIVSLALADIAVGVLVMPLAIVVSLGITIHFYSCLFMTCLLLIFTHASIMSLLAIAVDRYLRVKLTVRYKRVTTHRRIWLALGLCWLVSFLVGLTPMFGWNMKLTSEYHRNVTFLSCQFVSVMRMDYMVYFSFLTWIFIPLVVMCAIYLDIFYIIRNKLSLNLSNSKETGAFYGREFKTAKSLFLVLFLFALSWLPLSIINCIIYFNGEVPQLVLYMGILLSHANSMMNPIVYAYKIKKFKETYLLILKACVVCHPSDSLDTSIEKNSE
Description: Irreversible agonist activity at human adenosine A3 receptor expressed in Flp-In-CHO cells assessed as effect on forskolin-induced cAMP accumulation incubated for 30 mins by LANCE cAMP detection assay. Type of experiment: functional, cell-based.
Settings: not given
The essentials: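 For Gi/o-coupled A1 or A3 FlpInCHO cells, cells were preincubated for 30 min at 37°C in stimulation buffer containing 10 µM rolipram. Agonist (10 pM–10 µM) was then added with 3 µM forskolin for 30 min at 37°C. The reaction was stopped with ethanol, cells were lysed, and cAMP was read by LANCE TR-FRET. […] Three to four experiments in duplicate.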
For `OC[C@H]1O[C@@H](n2cnc3c(Nc4ccc(CN=C=S)cc4)ncnc32)[C@H](O)[C@@H]1O`, the EC50 was 347 nM.

Turning to `OC[C@H]1O[C@@H](n2cnc3c(Nc4ccc(CNC(=S)Nc5ccc(N=C=S)cc5)cc4)ncnc32)[C@H](O)[C@@H]1O`, the concentration giving a half-maximal response (EC50) was 44.7 nM.

For a further experiment, the system named is Flp-In-CHO. Description: Effect on forskolin-induced cAMP accumulation in Flp-In-CHO cells incubated for 30 mins by LANCE cAMP detection assay. The following applies: Cricetulus griseus. Format: functional, cell-based.
Regarding `OC[C@H]1O[C@@H](n2cnc3c(Nc4ccc(CN=C=S)cc4)ncnc32)[C@H](O)[C@@H]1O`, the result was inactive.

Turning to `OC[C@H]1O[C@@H](n2cnc3c(Nc4ccc(CNC(=S)Nc5ccc(N=C=S)cc5)cc4)ncnc32)[C@H](O)[C@@H]1O`, the outcome was inactive.
